Rows were chosen to be rich in hits. Some 3.4% of all compounds tested hit in one or more screens of this group.
CHRM1 antagonist: human M1 muscarinic receptor antagonists, primary screen, CHO-K1 cells, Fluo-8 calcium fluorescence, 1536-well; Muscarinic acetylcholine receptor M1 (Homo sapiens), P11229; CHO-K1 hM1, ACh EC80 antagonist; inhibition, % at 3 µM; hit rate 1.3% among 360,000; AID 588852, 2011;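 active means percent inhibition above its own plate's cutoff, namely the mean of that plate's compound wells plus 3 SD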;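 further: peak over basal fluorescence ratio during 140 s after agonist addition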
TAAR1 antagonist: human TAAR1 antagonists, primary screen, Fluo-8 calcium fluorescence, CHO RD-HGA16 cells. Trace amine-associated receptor 1 (Homo sapiens), Q96RJ0. antagonist. inhibition, % at 3 µM. hit rate 1.5% among 360,000;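 active means inhibition above a per-plate cutoff, the mean inhibition of test compounds on that plate plus 3 SD, cut at about 49% in these data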
Target sequence (Q96RJ0 whole entry, looked up): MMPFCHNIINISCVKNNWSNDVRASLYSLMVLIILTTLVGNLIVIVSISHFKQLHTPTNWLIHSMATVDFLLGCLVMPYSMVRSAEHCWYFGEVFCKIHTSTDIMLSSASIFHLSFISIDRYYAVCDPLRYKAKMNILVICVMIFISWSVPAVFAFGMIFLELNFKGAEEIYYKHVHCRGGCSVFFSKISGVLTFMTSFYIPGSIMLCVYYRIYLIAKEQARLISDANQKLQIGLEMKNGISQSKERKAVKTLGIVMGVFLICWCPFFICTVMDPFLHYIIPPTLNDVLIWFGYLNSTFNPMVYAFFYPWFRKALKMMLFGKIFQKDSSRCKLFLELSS
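Test system: CHO RD-HGA16 cells bearing hTAAR1 | Reagent: β-PEA, EC80 | Compound dosing: 3 µM, single point | Schedule: Dye loading 75 min at 37 °C, then 30 min room temperature | Signal: Calcium fluorescence with Fluo-8 | Evaluation: Percent inhibition of PEA-evoked calcium signal, max/basal emission ratio | Control set: DMSO-only wells and EC80 β-PEA-stimulated wells | Repeats: Singlicate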
TAAR1 ag: human TAAR1 agonists, primary screen, Fluo-8 calcium fluorescence, CHO RD-HGA16 cells | Trace amine-associated receptor 1 (Homo sapiens), Q96RJ0 | vehicle wells 0%, saturating PEA agonist 100% | activation, % at 3 µM | hit rate 0.99% among 360,000;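 active means activation above the mean activation of all test compounds in the run plus 3 SD, cut at about 38% in these data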
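Test system: RD-HGA16 (CHO) cells co-expressing Gα16 and hTAAR1 | Doses: Single dose, 3 µM | Schedule: 17-24 h seeding, 75 min 37 °C dye, 30 min RT | Evaluation: % activation from peak over basal fluorescence ratio, DMSO-to-PEA scaled | Technique: Kinetic Fluo-8 calcium fluorescence | Benchmarks: Low control DMSO, high control PEA (EC100)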
CHRM1 PAM: human M1 muscarinic receptor positive allosteric modulators, primary screen, CHO-K1 cells, Fluo-8 calcium fluorescence, 1536-well. CHO-K1 hM1, ACh EC20; 0% = ACh EC20, 100% = maximal ACh. activation, % at 3 µM. hit rate 0.088% among 360,000. AID 588819, 2011; in the data active means activation above about 19%, passing the limit was not always enough
CHRM1 agonist: human M1 muscarinic receptor agonists, primary screen, Fluo-8 calcium fluorescence, CHO-K1 cells, HTS | AID 588814, 2011 | CHO-K1 hM1, agonist mode; 0% DMSO, 100% acetylcholine EC100 | activation, % at 3 µM | Muscarinic acetylcholine receptor M1 (Homo sapiens), P11229 | hit rate 0.33% among 360,000;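 active means activation above the run's mean compound activation plus 3 SD, cut at about 16% in these data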;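 further: peak over basal fluorescence ratio within a 140 s kinetic read after compound addition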
Each line names hits and unclear results; the compound was inactive in the other large screens.

COc1ccccc1N(C(=O)CCl)c1cn(C(C)=O)c2ccccc12	none
C[C@H](CO)N1C[C@H](C)[C@@H](CN(C)S(=O)(=O)c2ccccc2)Oc2ccc(NC(=O)C3CCCCC3)cc2C1=O	none
CCOc1ccc(CCNC(=O)c2c(C)noc2C)cc1OCC	none
CC(C)C[C@H](NC(=O)C1CCCC1)C(=O)N1CCC[C@H]1C(=O)NCc1ccccc1	none (no result: CHRM1 antagonist, CHRM1 PAM, CHRM1 agonist)
Cn1nccc1C(=O)NC1CCCc2c1cnn2-c1ccc(C(C)(C)C)cc1 (stereo unspecified)	CHRM1 antagonist 34
CCc1sc(-c2c(C#N)c(N)nc3c2CCCCCC3)cc1[N+](=O)[O-]	TAAR1 ag 52.5
O=C(COc1ccc(C(=O)NCc2cccnc2)cc1)Nc1cccc(C(F)(F)F)c1	CHRM1 antagonist 36
CCc1nc(N2CCN(C(=O)c3ccco3)CC2)c2c3c(sc2n1)CCCC3	none
COc1ccccc1CCn1cnc(Cc2cccc(F)c2)c1C(C)C	none (no result: CHRM1 antagonist, CHRM1 PAM, CHRM1 agonist)
CN(c1ccccc1)S(=O)(=O)c1cccc(NC(=O)c2ccc3ncsc3c2)c1	TAAR1 antagonist 59.9
Cc1ccc(S(=O)(=O)N2CCN(C(=O)c3cc(-c4cccs4)nn3-c3ccccc3)CC2)cc1	none
Cc1ccc(S(=O)(=O)N2[C@H](CC(=O)c3ccc(Cl)c(Cl)c3)OC[C@@H]2C)cc1	none (no result: CHRM1 antagonist, CHRM1 PAM, CHRM1 agonist)
CN1c2ccccc2C(C)(C)C12C=Nc1c(ccc3ccccc13)O2 (stereo unspecified)	TAAR1 ag 40
COc1ccccc1CC(=O)NCC1CCCO1 (stereo unspecified)	none
CCN(CC(=O)Nc1ccc2c(c1)OCCO2)C(=O)/C=C/c1cccc(OC)c1OC	CHRM1 PAM 27, CHRM1 agonist 17
Cc1cc(C(=O)N/N=C/c2cc(Br)ccc2OC(=O)c2ccccc2)n[nH]1	TAAR1 antagonist 51
COCc1cc(N2CCN(C(=O)OC(C)(C)C)C[C@@H]2C)ccc1N1CCS(=O)(=O)CC1	none (no result: CHRM1 antagonist, CHRM1 PAM, CHRM1 agonist)
Cc1cccc(N2C(=O)c3cccc4c(N)ccc(c34)C2=O)c1	CHRM1 antagonist 43, TAAR1 ag 101, CHRM1 agonist 108
COC(=O)c1c(C)[nH]c(C(=O)OC(C)C(=O)NC2CCCCC2C)c1C (stereo unspecified)	CHRM1 PAM 26
CCN1/C(=C/c2ccc3ccccc3[n+]2CC)C=Cc2ccccc21	CHRM1 antagonist 48.5
CCC(=O)N1CCc2cc(S(=O)(=O)CCC(=O)NCc3cccc(OC)c3)ccc21	CHRM1 antagonist 51
CSC1=NSC2=NC(=O)/C(=C/c3coc4ccc(O)cc4c3=O)C(=N)N12	CHRM1 antagonist 34, TAAR1 antagonist 109, TAAR1 ag 412, CHRM1 agonist 42
COc1ccccc1N1CCN(C(=O)CCC(=O)N2CCN(c3ccccc3OC)CC2)CC1	none
Cc1ccc(NC(=O)CNC(=O)c2cccc(C)c2)nc1	CHRM1 agonist 21
Cc1nn(-c2ccccc2)c(N2CCCC2)c1/C=N/NC(=O)c1cc(-c2cccnc2)nc2ccccc12	TAAR1 antagonist 51
CCCCS/C(=C(/C#N)C(N)=O)c1cc2c([nH]1)CCCC2	CHRM1 antagonist 25.0
Oc1nc(Nc2cccc(Cl)c2)sc1/C=C1\C=Nc2ccccc21	TAAR1 antagonist 54.1
CC(C)C(O)(C#CCN1CCCCC1)c1ccccc1 (stereo unspecified)	CHRM1 antagonist 99
C=CCN(c1ccc(OC)cc1)S(=O)(=O)c1ccc(Cl)c(C(=O)OCC(=O)NC2CC2)c1	none
Cc1ccccc1CN1CCN(C(=O)[C@H]2O[C@@H](n3cnc(C(N)=O)n3)[C@H](O)[C@@H]2O)CC1	none (no result: CHRM1 antagonist, CHRM1 PAM, CHRM1 agonist)
COc1ccc2ccccc2c1/C=N/NC(=O)c1nnn(-c2nonc2N)c1C(C)C	TAAR1 antagonist 55
CCN1CCN(CCCNC(=O)c2ccc(/C=C3/Sc4ccccc4N(Cc4ccccc4F)C3=O)cc2)CC1	CHRM1 antagonist 29
Fc1cccc(Cc2noc(CN3CCSCC3)n2)c1	none
C[C@H](CO)N1C[C@H](C)[C@@H](CN(C)C(=O)c2ccc(N3CCN(C)CC3)cc2)OCc2cn(nn2)CCCC1=O	none (no result: CHRM1 antagonist, CHRM1 PAM, CHRM1 agonist)
CCCOc1ccc(C(=O)NNC(=S)NC(C)=O)cc1	none
